Source: ChEMBL document CHEMBL3112547, “Surface plasmon resonance using the catalytic domain of soluble guanylate cyclase allows the detection of enzyme activators” (Bioorg Med Chem Lett, 2014)
Calls of active or inactive are those of the source. No cut-off for these calls is given here.

Experiments:
[1] = Solubility of the compound in assay buffer in presence of 5% DMSO; type: physicochemical
[2] = target: T1, Soluble guanylate cyclase alpha1/beta1 complex (Homo sapiens) (UniProt Q02153+Q02108); assay: Binding affinity to sGC subunit alpha-1/beta-1 catalytic domain (unknown origin) assessed as occupancy relative to control; type: protein-complex assay
How it was run: (§1)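 Compounds at 100 μM in DMSO-containing running buffer, 25 °C. Injection and dissociation 30 s each, triplicate. Responses double-referenced, DMSO-corrected, control subtracted; occupancy is the fraction of immobilised sites bound, assuming 1:1 stoichiometry.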

[3] = target: T1, Soluble guanylate cyclase alpha1/beta1 complex (Homo sapiens); assay: Activation of human recombinant sGC subunit alpha-1/beta-1 using GTP as substrate assessed as cGMP production measured per ng of protein at 100 uM treated prior to DEA/NO addition measured after 2 mins by radioimmunoassay in presence of Mg2+; type: protein-complex assay
[4] = target: T1, Soluble guanylate cyclase alpha1/beta1 complex (Homo sapiens); assay: Binding affinity to full-length human recombinant sGC subunit alpha-1/beta-1 at 100 uM after 30 seconds by SPR analysis; type: protein-complex assay
How it was run: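 Compounds at 100 μM in running buffer (10 mM HEPES pH 7.4, 150 mM NaCl, 3 mM EDTA, 0.05% P20, 1 mM DTT, 10 mM MgCl2, 5% DMSO), 25 °C. Injection and dissociation 30 s each, triplicate.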

[5] = target: T1, Soluble guanylate cyclase alpha1/beta1 complex (Homo sapiens); assay: Binding affinity to sGC subunit alpha-1/beta-1 catalytic domain (unknown origin) at 100 uM after 30 seconds by SPR analysis; type: protein-complex assay; how it was run: as §1

Row | solubility [1] | Occ [2] [%] | Activity [3] [pmol] | Activity [4] | Activity [5] | SMILES
1 | Insoluble | – | – | – | – | Nc1nc(-c2nn(Cc3ccccc3F)c3ncccc23)ncc1C1CC1
2 | – | 40 | 15.6 | Active | – | CC(C)(C)OC(=O)NCc1noc(-c2nn(Cc3ccc4c(c3)OCO4)c3ccccc23)n1
3 | – | 94 | 2.08 | – | – | NCc1noc(-c2c3ccccc3nn2Cc2cccc(Cl)c2)n1
4 | – | 20 | 4.05 | – | – | CC(=O)n1nc(-c2nc(CN)no2)c2ccccc21
5 | – | 101 | 3.22 | Active | – | Cc1ccccc1Cn1nc(-c2nc(CN)no2)c2ccccc21
6 | – | 62 | 2.23 | – | – | CC(=O)Nc1ccc(Cn2nc(-c3nc(CNC(=O)OC(C)(C)C)no3)c3ccccc32)cc1
7 | – | 90 | 14.3 | Active | – | Cc1ccc(Cn2nc(-c3nc(CN)no3)c3ccccc32)cc1

The next lines start with the compound.

Row | SMILES | solubility [1] | Occ [2] [%] | Activity [3] [pmol] | Activity [4] | Activity [5]
8 | O=C(O)CCCCN(CCc1ccccc1OCc1ccc(CCc2ccccc2)cc1)Cc1ccc(C(=O)O)cc1 | – | – | – | Active | inactive
9 | NCc1noc(-c2c3ccccc3nn2CCn2ccnc2)n1 | – | 28 | 2.72 | – | –
10 | Cc1oncc1Cn1nc(-c2nc(CN)no2)c2ccccc21 | – | 34 | 9.09 | Active | –
11 | NCc1noc(-c2c3ccccc3nn2Cc2ccc3c(c2)OCO3)n1 | – | 96 | 9.11 | – | –
12 | COc1ccc(Cn2nc(-c3nc(CN)no3)c3ccccc32)cc1 | – | 21 | 2.33 | inactive | inactive
